From ChEMBL document CHEMBL1133701, “Synthesis and human beta-adrenoceptor activity of 1-(3,5-diiodo-4- methoxybenzyl)-1,2,3,4-tetrahydroisoquinolin-6-ol derivatives in vitro” (J Med Chem, 2000)

Assays:
[1] = target: Beta-3 adrenergic receptor (Homo sapiens) (UniProt P13945); assay: Intrinsic activity against Beta3-AR expressed in CHO cells in cAMP-RIA assay; type: functional, cell-based
[2] = target: Beta-3 adrenergic receptor (Homo sapiens) (UniProt P13945); assay: Agonistic potency against Beta3-AR expressed in CHO cells by using cAMP-RIA assay; MA means minimal activity; type: functional, cell-based
[3] = target: Beta-2 adrenergic receptor (Homo sapiens) (UniProt P07550); settings: CHO
Sequence of Beta-2 adrenergic receptor (Homo sapiens) (P07550 whole entry, looked up): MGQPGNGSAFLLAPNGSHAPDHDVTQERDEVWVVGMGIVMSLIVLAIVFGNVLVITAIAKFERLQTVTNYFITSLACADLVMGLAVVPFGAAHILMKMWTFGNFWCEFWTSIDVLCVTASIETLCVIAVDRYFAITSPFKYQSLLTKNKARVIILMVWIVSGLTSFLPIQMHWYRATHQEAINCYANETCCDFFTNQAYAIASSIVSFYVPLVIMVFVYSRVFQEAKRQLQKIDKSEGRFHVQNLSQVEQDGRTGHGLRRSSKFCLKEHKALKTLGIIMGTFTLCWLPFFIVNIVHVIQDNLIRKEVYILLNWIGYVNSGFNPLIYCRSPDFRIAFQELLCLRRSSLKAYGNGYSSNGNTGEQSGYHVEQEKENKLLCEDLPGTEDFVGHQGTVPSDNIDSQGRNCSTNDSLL

[4] = target: Beta-3 adrenergic receptor (Homo sapiens) (UniProt P13945); settings: CHO
[5] = target: Beta-1 adrenergic receptor (Homo sapiens) (UniProt P08588); settings: CHO
Sequence of Beta-1 adrenergic receptor (Homo sapiens) (P08588 whole entry, looked up): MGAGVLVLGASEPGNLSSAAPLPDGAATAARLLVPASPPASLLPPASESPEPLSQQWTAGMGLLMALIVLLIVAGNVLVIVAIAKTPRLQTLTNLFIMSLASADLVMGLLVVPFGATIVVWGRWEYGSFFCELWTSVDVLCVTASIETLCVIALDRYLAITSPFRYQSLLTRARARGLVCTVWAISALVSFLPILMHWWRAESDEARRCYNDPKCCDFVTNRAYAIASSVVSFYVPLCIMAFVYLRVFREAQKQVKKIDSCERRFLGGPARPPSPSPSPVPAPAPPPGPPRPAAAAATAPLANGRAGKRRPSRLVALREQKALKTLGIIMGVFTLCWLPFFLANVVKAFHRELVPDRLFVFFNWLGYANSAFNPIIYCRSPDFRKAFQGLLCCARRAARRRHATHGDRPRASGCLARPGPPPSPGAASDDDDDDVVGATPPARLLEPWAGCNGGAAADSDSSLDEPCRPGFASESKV

[6] = target: Beta-3 adrenergic receptor (Homo sapiens) (UniProt P13945); assay: Agonistic potency against Beta3-AR expressed in CHO cells by using cAMP-RIA assay; type: functional, cell-based
[7] = target: Beta-1 adrenergic receptor (Homo sapiens) (UniProt P08588); assay: Agonistic potency against BETA1-AR expressed in CHO cells by using CRE-LUC assay;MA means minimal activity; type: functional, cell-based
Method in brief: (§1)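 CHO cells transfected by electroporation (single 70-ms, 150-V pulse) with human receptor and CRE–luciferase reporter; seeded 40 000/well, grown 20 h, then exposed 4 h to drug at 10^-11–10^-4 M. Cells lysed, luciferase light read by luminometer, duplicates per concentration. Response as percent of maximum to (-)isoproterenol 10^-6 M; pKact = -log molar concentration giving 50% of own maximal response; mean ± SEM.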

[8] = target: Beta-2 adrenergic receptor (Homo sapiens) (UniProt P07550); assay: Agonistic potency against BETA2-AR expressed in CHO cells by using CRE-LUC assay;MA means minimal activity; type: functional, cell-based; method in brief: as §1
[9] = target: Beta-3 adrenergic receptor (Homo sapiens) (UniProt P13945); settings: CHO; remark: listed apart in the source
[10] = target: Beta-2 adrenergic receptor (Homo sapiens) (UniProt P07550); assay: Agonistic potency against BETA2-AR expressed in CHO cells by using cAMP-RIA assay;MA means minimal activity; type: functional, cell-based
[11] = target: Beta-2 adrenergic receptor (Homo sapiens) (UniProt P07550); settings: CHO; remark: listed apart in the source
[12] = target: Beta-3 adrenergic receptor (Homo sapiens) (UniProt P13945); assay: Agonistic potency against Beta3-AR expressed in CHO cells by using cAMP-RIA assay;MA means minimal activity; type: functional, cell-based
[13] = target: Beta-1 adrenergic receptor (Homo sapiens) (UniProt P08588); settings: CHO; remark: listed apart in the source
[14] = target: Beta-1 adrenergic receptor (Homo sapiens) (UniProt P08588); settings: CHO; remark: listed apart in the source
[15] = target: Beta-2 adrenergic receptor (Homo sapiens) (UniProt P07550); settings: CHO; remark: listed apart in the source
[16] = target: Beta-2 adrenergic receptor (Homo sapiens) (UniProt P07550); settings: CHO; remark: listed apart in the source
[17] = target: Beta-1 adrenergic receptor (Homo sapiens) (UniProt P08588); settings: CHO; remark: listed apart in the source

Sequence of Beta-3 adrenergic receptor (Homo sapiens) (P13945 whole entry, looked up): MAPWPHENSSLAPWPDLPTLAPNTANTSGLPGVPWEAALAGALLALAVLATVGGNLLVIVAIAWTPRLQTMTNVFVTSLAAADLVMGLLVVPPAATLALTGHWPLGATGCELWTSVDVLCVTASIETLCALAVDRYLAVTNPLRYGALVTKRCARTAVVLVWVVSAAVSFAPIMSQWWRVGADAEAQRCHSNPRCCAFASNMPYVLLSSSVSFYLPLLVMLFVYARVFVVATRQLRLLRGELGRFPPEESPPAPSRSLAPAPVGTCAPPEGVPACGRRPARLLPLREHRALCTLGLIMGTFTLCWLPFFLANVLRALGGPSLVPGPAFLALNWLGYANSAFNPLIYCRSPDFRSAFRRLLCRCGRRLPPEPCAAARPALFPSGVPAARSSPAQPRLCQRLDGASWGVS

Row | SMILES | IA [1] | IA [3] | pK [4] | pK [6] | IA [9] | MA [10] | pK [15] | also measured
1 | COc1c(I)cc(CC2NCCc3c2cc(Br)c(O)c3Br)cc1I (stereo not drawn) | 20 | 3 | – | – | – | – | – | MA [2]: Partial agonist
2 | COc1c(I)cc(CC2NCCc3c2cc(I)c(O)c3I)cc1I (stereo not drawn) | 18 | 6 | – | – | – | Partial agonist | – | MA [12]: Partial agonist
3 | COc1c(I)cc(CC2NCCc3cc(O)c(O)cc32)cc1I (stereo not drawn) | 120 | 52 | – | 8.76 | – | – | 8.84 | pK [13]: 8.11; IA [14]: 103
4 | CC(C)NCC(O)c1ccc(O)c(O)c1 (stereo not drawn) | – | – | 7.74 | – | 100 | – | – | –
5 | COc1cc(C[C@@H]2NCCc3cc(O)c(O)cc32)cc(OC)c1OC | 95 | 95 | – | 8.6 | – | – | 8.33 | pK [13]: 8.7; IA [14]: 109

The next lines start with results.

Row | IA [1] | IA [3] | pK [4] | pK [6] | IA [9] | MA [10] | pK [15] | SMILES | also measured
6 | 52 | 15 | 7.54 | 8.2 | 62 | Partial agonist | – | COc1c(I)cc(CC2NCCc3ccccc32)cc1I (stereo not drawn) | IA [5]: 22; MA [7]: Partial agonist; MA [8]: Partial agonist; IA [11]: 21
7 | 106 | 44 | 7.45 | 7.88 | 90 | – | 6.87 | COc1c(I)cc(CC2NCCc3cc(O)ccc32)cc1I (stereo not drawn) | IA [5]: 58; pK [16]: 6.36; pK [17]: 5.71; IA [11]: 38
8 | 35 | 4 | – | 7.92 | – | Partial agonist | – | COc1c(I)cc(CC2NCCc3cc(O)c(I)cc32)cc1I (stereo not drawn) | –
9 | 31 | 26 | – | 8.25 | – | Partial agonist | – | COc1c(I)cc(CC2NCCc3c2ccc(O)c3Br)cc1I (stereo not drawn) | –
10 | 8 | 65 | – | – | – | – | 6.77 | COc1c(I)cc(CC2NCCc3c2ccc(O)c3I)cc1I (stereo not drawn) | MA [12]: Partial agonist
